# Tests used:
# Acinetobacter baumannii [1] = assay: Potentiation of colistin-induced antimicrobial activity against colistin-resistant Acinetobacter baumannii 4106 assessed as fold reduction in colistin MIC at 60 uM after 18 hrs by broth microdilution assay; assay type: functional
# How it was run: (§1)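 Checkerboard-style resensitization following adapted CLSI broth microdilution. Bacteria were grown 4–6 h in CAMHB and subcultured to 5×10^5 CFU/mL. Adjuvant was added from DMSO stock and held constant while colistin was serially diluted in the dosed subculture. Plates were incubated stationary at 37°C for 18 h, then MICs were read. Fold reduction was taken relative to the colistin MIC without adjuvant.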
# Acinetobacter baumannii [2] = assay: Toxicity in Acinetobacter baumannii 4106 after 18 hrs by broth microdilution assay; assay type: organism-based; conditions: in vitro
# How it was run: (§2)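 Single-agent MIC per CLSI broth microdilution. Cells from a 4–6 h culture in cation-adjusted Mueller-Hinton broth adjusted to 5 ×10^5 CFU/mL. Compound (DMSO stock) added to 200 μM top concentration and twofold serially diluted six times, with an untreated control row. Plates sealed and incubated stationary at 37°C for 18 h before MIC read.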
# Acinetobacter baumannii [3] = assay: Toxicity in Acinetobacter baumannii ATCC 17978 expressing mcr1 gene after 18 hrs by broth microdilution assay; assay type: organism-based; how it was run: as §2
# Escherichia coli [4] = assay: Toxicity in Escherichia coli ATCC 25922 after 18 hrs by broth microdilution assay; assay type: organism-based; conditions: in vitro; how it was run: as §2
# Acinetobacter baumannii [5] = assay: Potentiation of colistin-induced antimicrobial activity against colistin-resistant Acinetobacter baumannii isolate 3941 assessed as fold reduction in colistin MIC at 60 uM after 18 hrs by broth microdilution assay; assay type: functional; how it was run: as §1
# Acinetobacter baumannii [6] = assay: Potentiation of colistin-induced antimicrobial activity against colistin-resistant Acinetobacter baumannii isolate 3942 assessed as fold reduction in colistin MIC at 60 uM after 18 hrs by broth microdilution assay; assay type: functional; how it was run: as §1
# Klebsiella pneumoniae [7] = assay: Potentiation of colistin-induced antimicrobial activity against colistin-resistant Klebsiella pneumoniae isolate A5 assessed as fold reduction in colistin MIC at 60 uM after 18 hrs by broth microdilution assay; assay type: functional; how it was run: as §1
# Klebsiella pneumoniae [8] = assay: Potentiation of colistin-induced antimicrobial activity against colistin-resistant Klebsiella pneumoniae isolate C3 assessed as fold reduction in colistin MIC at 60 uM after 18 hrs by broth microdilution assay; assay type: functional; how it was run: as §1
# Acinetobacter baumannii [9] = assay: Potentiation of colistin-induced antimicrobial activity against colistin-sensitive Acinetobacter baumannii 5075 assessed as fold reduction in colistin MIC at 60 uM after 18 hrs by broth microdilution assay; assay type: functional
# How it was run: (§3)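 Bacteria grown 4–6 h in cation-adjusted Mueller-Hinton broth and diluted to 5 ×10^5 CFU/mL. Adjuvant from DMSO stock held at fixed 60 μM while colistin is twofold serially diluted in the same adjuvant-dosed broth. Plates sealed and kept stationary at 37°C for 18 h. Colistin MIC read and fold reduction taken relative to colistin alone.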
# Acinetobacter baumannii [10] = assay: Potentiation of colistin-induced antimicrobial activity against Acinetobacter baumannii ATCC 17978 assessed as fold reduction in colistin MIC at 60 uM after 18 hrs by broth microdilution assay; assay type: functional; how it was run: as §3
# Escherichia coli [11] = assay: Potentiation of colistin-induced antimicrobial activity against Escherichia coli ATCC 25922 assessed as fold reduction in colistin MIC at 60 uM after 18 hrs by broth microdilution assay; assay type: functional; how it was run: as §3
# Klebsiella pneumoniae [12] = assay: Potentiation of colistin-induced antimicrobial activity against Klebsiella pneumoniae ATCC BAA-2146 expressing NDM1 gene assessed as fold reduction in colistin MIC at 60 uM after 18 hrs by broth microdilution assay; assay type: functional; how it was run: as §3
# Acinetobacter baumannii [13] = assay: Potentiation of colistin-induced antimicrobial activity against colistin-resistant Acinetobacter baumannii isolate 3942 assessed as fold reduction in colistin MIC at 50 uM after 18 hrs by broth microdilution assay; assay type: functional
# How it was run: (§4)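 CLSI-adapted broth microdilution. Bacteria were grown 4–6 h in cation-adjusted Mueller-Hinton broth and subcultured to 5 ×10^5 CFU/mL. The subculture was dosed with adjuvant from DMSO stock at a constant final concentration, then colistin was added and serially diluted across wells. Plates were incubated stationary at 37°C for 18 h and the MIC recorded. Fold reduction is relative to the colistin MIC without adjuvant.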
# Acinetobacter baumannii [14] = assay: Potentiation of colistin-induced antimicrobial activity against colistin-resistant Acinetobacter baumannii isolate 3942 assessed as fold reduction in colistin MIC at 20 uM after 18 hrs by broth microdilution assay; assay type: functional; how it was run: as §4
# Acinetobacter baumannii [15] = assay: Potentiation of colistin-induced antimicrobial activity against colistin-resistant Acinetobacter baumannii isolate 3942 assessed as fold reduction in colistin MIC at 10 uM after 18 hrs by broth microdilution assay; assay type: functional; how it was run: as §4
# Acinetobacter baumannii [16] = assay: Potentiation of colistin-induced antimicrobial activity against colistin-resistant Acinetobacter baumannii isolate 3942 assessed as fold reduction in colistin MIC at 5 uM after 18 hrs by broth microdilution assay; assay type: functional; how it was run: as §4
# Klebsiella pneumoniae [17] = assay: Potentiation of colistin-induced antimicrobial activity against colistin-resistant Klebsiella pneumoniae isolate C3 assessed as fold reduction in colistin MIC at 40 uM after 18 hrs by broth microdilution assay; assay type: functional; how it was run: as §4
# Klebsiella pneumoniae [18] = assay: Potentiation of colistin-induced antimicrobial activity against colistin-resistant Klebsiella pneumoniae isolate C3 assessed as fold reduction in colistin MIC at 15 uM after 18 hrs by broth microdilution assay; assay type: functional; how it was run: as §4
# Klebsiella pneumoniae [19] = assay: Potentiation of colistin-induced antimicrobial activity against colistin-resistant Klebsiella pneumoniae isolate C3 assessed as fold reduction in colistin MIC at 10 uM after 18 hrs by broth microdilution assay; assay type: functional; how it was run: as §4
# Acinetobacter baumannii [20] = assay: Potentiation of colistin-induced antimicrobial activity against colistin-resistant Acinetobacter baumannii isolate 3942 after 18 hrs by broth microdilution assay; assay type: functional, organism-based
# How it was run: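 Colistin MIC was determined by adapted CLSI broth microdilution in CAMHB (5×10^5 CFU/mL inoculum), with adjuvant held at fixed levels of 5, 10, 15, 20, 30, 40, 50 or 60 μM. Adjuvant was dosed from DMSO stock while colistin was serially diluted. Plates were incubated stationary at 37°C for 18 h. Fold reduction was taken versus colistin alone.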
# Acinetobacter baumannii [21] = assay: Potentiation of colistin-induced antimicrobial activity against colistin-resistant Acinetobacter baumannii isolate 3942 assessed as fold reduction in colistin MIC at 30 uM incubated for 2 to 24 hrs under shaking condition in presence of 0.001% triton X-100 by broth microdilution assay; assay type: functional
# Klebsiella pneumoniae [22] = assay: Potentiation of colistin-induced antimicrobial activity against colistin-resistant Klebsiella pneumoniae isolate C3 assessed as fold reduction in colistin MIC at 60 uM incubated for 2 to 24 hrs under shaking condition in presence of 0.001% triton X-100 by broth microdilution assay; assay type: functional
# Klebsiella pneumoniae [23] = assay: Potentiation of colistin-induced antimicrobial activity against colistin-resistant Klebsiella pneumoniae isolate C3 assessed as fold reduction in colistin MIC at 30 uM incubated for 2 to 24 hrs under shaking condition in presence of 0.001% triton X-100 by broth microdilution assay; assay type: functional
# Acinetobacter baumannii [24] = assay: Induction of membrane permeabilization in colistin-resistant Acinetobacter baumannii isolate 3942 at 60 uM measured after 1 hr by SYTO-9/propidium iodide staining based fluorescence assay relative to control; assay type: functional
# How it was run: (§5)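 Cells were grown overnight in CAMHB at 37°C, diluted 1:10 and grown 4 h more to an OD600 of ~0.3. They were pelleted, washed with sterile water and resuspended at 1/10 volume in water containing compound. After 1 h at 37°C with shaking, cells were washed and stained with SYTO-9/propidium iodide (1:1, 3 μL/mL) for 15 min at RT. Emission was read at 530 and 645 nm (excitation 485 nm), and the green/red ratio was expressed as % of the untreated control.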
# Klebsiella pneumoniae [25] = assay: Induction of membrane permeabilization in colistin-resistant Klebsiella pneumoniae isolate C3 at 60 uM measured after 1 hr by SYTO-9/propidium iodide staining based fluorescence assay relative to control; assay type: functional; how it was run: as §5
smiles,measurement,setting,value
O=C(NCc1c[nH]c2ccccc12)c1cc(Br)c(Br)[nH]1,fold change (FC),Acinetobacter baumannii [1],2048
same,MIC,Acinetobacter baumannii [2],> 200 µM
same,MIC,Acinetobacter baumannii [3],> 200 µM
same,MIC,Escherichia coli [4],> 200 µM
same,fold change (FC),Acinetobacter baumannii [5],1024
same,fold change (FC),Acinetobacter baumannii [6],2048
same,fold change (FC),Klebsiella pneumoniae [7],512
same,fold change (FC),Klebsiella pneumoniae [8],2048
same,fold change (FC),Acinetobacter baumannii [9],4
same,fold change (FC),Acinetobacter baumannii [10],4
same,fold change (FC),Escherichia coli [11],4
same,fold change (FC),Klebsiella pneumoniae [12],0
same,fold change (FC),Acinetobacter baumannii [13],512
same,fold change (FC),Acinetobacter baumannii [14],16
same,fold change (FC),Acinetobacter baumannii [15],2
same,fold change (FC),Acinetobacter baumannii [16],0
same,fold change (FC),Klebsiella pneumoniae [17],256
same,fold change (FC),Klebsiella pneumoniae [18],64
same,fold change (FC),Klebsiella pneumoniae [19],32
same,Activity,Acinetobacter baumannii [20],Dose-dependent effect
same,fold change (FC),Acinetobacter baumannii [21],128
same,fold change (FC),Klebsiella pneumoniae [22],2048
same,fold change (FC),Klebsiella pneumoniae [23],512
same,fold change (FC),Acinetobacter baumannii [24],1.9
same,fold change (FC),Klebsiella pneumoniae [25],1.5

# From ChEMBL document CHEMBL4392827, “Tryptamine derivatives disarm colistin resistance in polymyxin-resistant gram-negative bacteria” (Bioorg Med Chem, 2019)
